Published values pooled from the literature.
Compare with care: the assays were run in different laboratories.
Target: SRSF protein kinase 2 (SRPK2, Homo sapiens, UniProt P78362)

O=C(NCCCN1CCOCC1)c1ccc(Nc2nccc(-c3cc4ccccc4s3)n2)cc1 — remaining binding (binding; competition with immobilised ligand; 1 µM): 99%
CN(C)c1nccc(-c2cnc3ncccn23)n1 — remaining binding (binding; 1 µM): 100%
N#Cc1ccc(Nc2ccc3[nH]c(=O)[nH]c3c2)c(Cl)c1 — remaining binding (cell-free assay; competition with immobilised ligand; 1 µM): 100%
COc1ccnn2ncc(-c3ccnc(N(C)C)n3)c12 — remaining binding (binding; 1 µM): 100%
CNC(=O)[C@@H]1CC[C@@H](n2c(-c3ccc4cnccc4c3)nc3ccc(C(=O)NCc4cccc(C(N)=O)c4)cc32)C1 — remaining binding (binding; competition with immobilised ligand; 1 µM): 100%
O=C(c1ccc(Nc2nccc(-c3cc4ccccc4s3)n2)cc1)N1CCC(N2CCCC2)CC1 — remaining binding (binding; competition with immobilised ligand; 1 µM): 92%
COc1cnc(Nc2cccc(S(N)(=O)=O)c2)nc1N1CCN(c2ccccc2)CC1 — remaining binding (binding; competition with immobilised ligand; 1 µM): 87%
Cc1nc(Cc2cccc(C(F)(F)F)c2)sc1-c1ccc(C(N)=O)nc1 — remaining binding (cell-free assay; competition with immobilised ligand; 1 µM): 100%
C[C@@H](c1ccc(-n2cnc3c(N)ncnc32)cc1)N1CCc2nn(C)c(Cc3ccccc3)c2C1=O — remaining binding (binding; competition with immobilised ligand; 0.1 µM): 83%
Cc1c(NC(=O)c2cc(C(N)=O)nc3cc(F)ccc23)c(C(F)(F)F)nn1Cc1ccc(C(C)(C)C)cc1 — remaining binding (cell-free assay; competition with immobilised ligand; 1 µM): 97%
C[C@@H]1CCN(c2nccc(-c3cnn4ncccc34)n2)C1 — remaining binding (binding; 1 µM): 100%
CS(=O)(=O)N1CCCC(NC(=O)[C@H](CCC2CCCCC2)NC(=O)c2ccc(CNC(=O)c3cnc4ccccn34)cc2)C1 (stereo partly drawn) — remaining binding (cell-free assay; competition with immobilised ligand; 0.1 µM): 83%
O=C(NCC1CCOCC1)c1n[nH]cc1NC(=O)c1c(F)cccc1F — remaining binding (binding; competition with immobilised ligand; 1 µM): 84%
c1cncc(-c2cccc(Nc3nccc(NC4CCCCC4)n3)c2)c1 — remaining binding (binding; competition with immobilised ligand; 10 µM): 100%
N[C@@H]1CCN(c2nccc(-c3cnn4ncccc34)n2)C1 — remaining binding (binding; 1 µM): 100%
Cc1nc(N2CC[C@@H](O)C2)ncc1-c1cc(C(F)(F)F)cc2[nH]ncc12 — remaining binding (binding; competition with immobilised ligand; 1 µM): 100%
O=C(c1ccc(Nc2ncc(Cl)c(-c3ccc(Cl)s3)n2)cc1)N1CCC(N2CCCC2)CC1 — remaining binding (binding; competition with immobilised ligand; 1 µM): 89%
F[C@@H]1CCN(c2nccc(-c3cnn4ncccc34)n2)C1 — remaining binding (binding; 1 µM): 80%
CC1=C(C#N)C(c2ccc3c(c2)c(NC(=O)c2ccccc2C)nn3C)C(C#N)=C(C)N1 — remaining binding (cell-free assay; competition with immobilised ligand; 1 µM): 88%
c1cnn2ncc(-c3ccnc(N4CCC45COC5)n3)c2c1 — remaining binding (binding; 1 µM): 70%
Nc1ncc2c(n1)-c1c([nH]c3ccc(C#CC4CC4)cc13)CCCC2 — remaining binding (binding; competition with immobilised ligand; 1 µM): 82%
